Data taken from ChEMBL document CHEMBL1671686, “Carbapenem-resistant KPC-2-producing Escherichia coli in a Tel Aviv Medical Center, 2005 to 2008” (2010).
Values after ≈ are worked out from the molar mass of the structure shown.

Key:
Type in all cases: functional
Escherichia coli [1] = test: Antimicrobial activity against Escherichia coli DH10B by vitek-2 method in presence of beta-lactamase inhibitor Tazobactam; settings: K-12 DH10B
Procedure, shortened: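 Plasmid-free recipient E. coli DH10B, used as the host for electroporation transformants, was tested for susceptibility on the automated Vitek-2 system.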

Escherichia coli [2] = test: Antimicrobial activity against Escherichia coli isolate 386T expressing beta-lactamase KPC2, OXA-9 and PFGE cluster 1 isolated from wound of patient by vitek-2 method in presence of beta-lactamase inhibitor Tazobactam
Procedure, shortened: (§1)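 Test strains were E. coli DH10B transformants. Plasmids purified from the clinical isolates were electroporated in, transformants selected on LB agar with 100 μg/ml ampicillin, and colonies PCR-screened for blaKPC. Susceptibility of the transformants was then determined by automated Vitek-2 testing.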

Escherichia coli [3] = test: Antimicrobial activity against Escherichia coli isolate 360T expressing beta-lactamase KPC2, OXA-9 and PFGE cluster 1 isolated from urine of patient by vitek-2 method in presence of beta-lactamase inhibitor Tazobactam; procedure, shortened: as §1
Escherichia coli [4] = test: Antimicrobial activity against Escherichia coli isolate 1679T expressing beta-lactamase KPC2, TEM and PFGE cluster 6 isolated from peritoneal fluid of patient by vitek-2 method in presence of beta-lactamase inhibitor Tazobactam; procedure, shortened: as §1
Escherichia coli [5] = test: Antimicrobial activity against Escherichia coli isolate 360 expressing beta-lactamase KPC2, CTX-M-15, OXA-9, TEM and PFGE cluster 1 isolated from urine of patient by vitek-2 method in presence of beta-lactamase inhibitor Tazobactam; settings: isolate 360, Urine
Procedure, shortened: (§2)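 Antibiotic susceptibility of clinical carbapenem-resistant E. coli isolates (collected Feb 2005–Oct 2008) determined on the automated Vitek-2 system.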

Escherichia coli [6] = test: Antimicrobial activity against Escherichia coli isolate 339T expressing beta-lactamase KPC2 and PFGE cluster 5 isolated from peritoneal fluid of patient by vitek-2 method in presence of beta-lactamase inhibitor Tazobactam; procedure, shortened: as §1
Escherichia coli [7] = test: Antimicrobial activity against Escherichia coli isolate 1679 expressing beta-lactamase KPC2, SHV-12, TEM and PFGE cluster 6 isolated from peritoneal fluid of patient by vitek-2 method in presence of beta-lactamase inhibitor Tazobactam; procedure, shortened: as §2
Escherichia coli [8] = test: Antimicrobial activity against Escherichia coli isolate 547 expressing beta-lactamase KPC2, TEM and PFGE cluster 4 isolated from blood of patient by vitek-2 method in presence of beta-lactamase inhibitor Tazobactam
Procedure, shortened: (§3)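 Clinical carbapenem-resistant E. coli isolates collected at one hospital, February 2005 to October 2008. […] Susceptibilities came from automated Vitek-2 testing.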

Escherichia coli [9] = test: Antimicrobial activity against Escherichia coli isolate 339 expressing beta-lactamase KPC2, TEM and PFGE cluster 5 isolated from peritoneal fluid of patient by vitek-2 method in presence of beta-lactamase inhibitor Tazobactam; procedure, shortened: as §3
Escherichia coli [10] = test: Antimicrobial activity against Escherichia coli isolate 543T expressing beta-lactamase KPC2 and PFGE cluster 4 isolated from synovial fluid of patient by vitek-2 method in presence of beta-lactamase inhibitor Tazobactam
Procedure, shortened: (§4)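 Transformants were made by electroporating purified plasmids from clinical isolates into E. coli DH10B. They were selected on LB agar with 100 μg/ml ampicillin and PCR-screened for blaKPC. Susceptibility was then tested on Vitek-2.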

Escherichia coli [11] = test: Antimicrobial activity against Escherichia coli isolate 544 expressing beta-lactamase KPC2, TEM and PFGE cluster 4 isolated from abscess of patient by vitek-2 method in presence of beta-lactamase inhibitor Tazobactam; procedure, shortened: as §2
Escherichia coli [12] = test: Antimicrobial activity against Escherichia coli isolate 540 expressing beta-lactamase KPC2, TEM and PFGE cluster 4 isolated from synovial fluid of patient by vitek-2 method in presence of beta-lactamase inhibitor Tazobactam; procedure, shortened: as §3
Escherichia coli [13] = test: Antimicrobial activity against Escherichia coli isolate 386 expressing beta-lactamase KPC2, CTX-M-15, OXA-9, TEM and PFGE cluster 1 isolated from wound of patient by vitek-2 method in presence of beta-lactamase inhibitor Tazobactam; procedure, shortened: as §2
Escherichia coli [14] = test: Antimicrobial activity against Escherichia coli isolate 157T expressing beta-lactamase KPC2 and PFGE cluster 3 isolated from urine of patient by vitek-2 method in presence of beta-lactamase inhibitor Tazobactam; procedure, shortened: as §4
Escherichia coli [15] = test: Antimicrobial activity against Escherichia coli isolate 543 expressing beta-lactamase KPC2, CTX-M-15, TEM and PFGE cluster 4 isolated from synovial fluid of patient by vitek-2 method in presence of beta-lactamase inhibitor Tazobactam; procedure, shortened: as §2
Escherichia coli [16] = test: Antimicrobial activity against Escherichia coli isolate 157 expressing beta-lactamase KPC2, CTX-M-15, TEM and PFGE cluster 3 isolated from urine of patient by vitek-2 method in presence of beta-lactamase inhibitor Tazobactam; settings: isolate 157, Urine; procedure, shortened: as §2
Escherichia coli [17] = test: Antimicrobial activity against Escherichia coli isolate 329 expressing beta-lactamase KPC2, CTX-M-2, TEM and PFGE cluster 2 isolated from blood of patient by vitek-2 method in presence of beta-lactamase inhibitor Tazobactam; procedure, shortened: as §2
Escherichia coli [18] = test: Antimicrobial activity against Escherichia coli isolate 329T expressing beta-lactamase KPC2 and PFGE cluster 2 isolated from blood of patient by vitek-2 method in presence of beta-lactamase inhibitor Tazobactam; procedure, shortened: as §4
Escherichia coli [19] = test: Antimicrobial activity against Escherichia coli isolate 547T expressing beta-lactamase KPC2 and PFGE cluster 4 isolated from blood of patient by vitek-2 method in presence of beta-lactamase inhibitor Tazobactam; procedure, shortened: as §1
Escherichia coli [20] = test: Antimicrobial activity against Escherichia coli isolate 360T expressing beta-lactamase KPC2, OXA-9 and PFGE cluster 1 isolated from urine of patient by agar dilution method
Procedure, shortened: (§5)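 Transformant strains. Plasmids purified from the clinical isolates were electroporated into E. coli DH10B. Transformants were selected on LB agar with 100 μg/ml ampicillin, and colonies were PCR-screened for blaKPC before susceptibility testing.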

Escherichia coli [21] = test: Antimicrobial activity against Escherichia coli isolate 386 expressing beta-lactamase KPC2, CTX-M-15, OXA-9, TEM and PFGE cluster 1 isolated from wound of patient by agar dilution method
Procedure, shortened: (§6)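 Clinical carbapenem-resistant E. coli isolates collected Feb 2005–Oct 2008. Carbapenem MICs determined by agar dilution following CLSI protocols.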

Escherichia coli [22] = test: Antimicrobial activity against Escherichia coli isolate 544 expressing beta-lactamase KPC2, TEM and PFGE cluster 4 isolated from abscess of patient by agar dilution method
Procedure, shortened: (§7)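 Clinical carbapenem-resistant E. coli isolates from the hospital, February 2005 to October 2008. Carbapenem MICs were determined by agar dilution following CLSI protocols.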

Escherichia coli [23] = test: Antimicrobial activity against Escherichia coli isolate 157 expressing beta-lactamase KPC2, CTX-M-15, TEM and PFGE cluster 3 isolated from urine of patient by agar dilution method; settings: isolate 157, Urine; procedure, shortened: as §6
Escherichia coli [24] = test: Antimicrobial activity against Escherichia coli isolate 547T expressing beta-lactamase KPC2 and PFGE cluster 4 isolated from blood of patient by agar dilution method; procedure, shortened: as §5
Escherichia coli [25] = test: Antimicrobial activity against Escherichia coli isolate 339 expressing beta-lactamase KPC2, TEM and PFGE cluster 5 isolated from peritoneal fluid of patient by agar dilution method; procedure, shortened: as §7
Escherichia coli [26] = test: Antimicrobial activity against Escherichia coli isolate 329 expressing beta-lactamase KPC2, CTX-M-2, TEM and PFGE cluster 2 isolated from blood of patient by agar dilution method; procedure, shortened: as §7
Escherichia coli [27] = test: Antimicrobial activity against Escherichia coli isolate 543T expressing beta-lactamase KPC2 and PFGE cluster 4 isolated from synovial fluid of patient by agar dilution method; procedure, shortened: as §5
Escherichia coli [28] = test: Antimicrobial activity against Escherichia coli isolate 360 expressing beta-lactamase KPC2, CTX-M-15, OXA-9, TEM and PFGE cluster 1 isolated from urine of patient by agar dilution method; settings: isolate 360, Urine; procedure, shortened: as §6
Escherichia coli [29] = test: Antimicrobial activity against Escherichia coli isolate 1679T expressing beta-lactamase KPC2, TEM and PFGE cluster 6 isolated from peritoneal fluid of patient by agar dilution method; procedure, shortened: as §5
Escherichia coli [30] = test: Antimicrobial activity against Escherichia coli isolate 543 expressing beta-lactamase KPC2, CTX-M-15, TEM and PFGE cluster 4 isolated from synovial fluid of patient by agar dilution method; procedure, shortened: as §7
Escherichia coli [31] = test: Antimicrobial activity against Escherichia coli isolate 329T expressing beta-lactamase KPC2 and PFGE cluster 2 isolated from blood of patient by agar dilution method; procedure, shortened: as §5
Escherichia coli [32] = test: Antimicrobial activity against Escherichia coli isolate 157T expressing beta-lactamase KPC2 and PFGE cluster 3 isolated from urine of patient by agar dilution method; procedure, shortened: as §5
Escherichia coli [33] = test: Antimicrobial activity against Escherichia coli isolate 540 expressing beta-lactamase KPC2, TEM and PFGE cluster 4 isolated from synovial fluid of patient by agar dilution method; procedure, shortened: as §7
Escherichia coli [34] = test: Antimicrobial activity against Escherichia coli DH10B by Etest; settings: K-12 DH10B
Escherichia coli [35] = test: Antimicrobial activity against Escherichia coli isolate 339T expressing beta-lactamase KPC2 and PFGE cluster 5 isolated from peritoneal fluid of patient by agar dilution method; procedure, shortened: as §5
Escherichia coli [36] = test: Antimicrobial activity against Escherichia coli isolate 1679 expressing beta-lactamase KPC2, SHV-12, TEM and PFGE cluster 6 isolated from peritoneal fluid of patient by agar dilution method; procedure, shortened: as §7
Escherichia coli [37] = test: Antimicrobial activity against Escherichia coli isolate 386T expressing beta-lactamase KPC2, OXA-9 and PFGE cluster 1 isolated from wound of patient by agar dilution method; procedure, shortened: as §5
Escherichia coli [38] = test: Antimicrobial activity against Escherichia coli isolate 547 expressing beta-lactamase KPC2, TEM and PFGE cluster 4 isolated from blood of patient by agar dilution method; procedure, shortened: as §6

## CCN1CCN(C(=O)N[C@@H](C(=O)N[C@@H]2C(=O)N3[C@@H]2SC(C)(C)[C@@H]3C(=O)O)c2ccccc2)C(=O)C1=O [PIPERACILLIN]
Escherichia coli [1]
  MIC: > 1 µg/mL
Escherichia coli [2]
  MIC: 64 µg/mL
Escherichia coli [3]
  MIC: 64 µg/mL
Escherichia coli [4]
  MIC: 64 µg/mL
Escherichia coli [5]
  MIC: > 128 µg/mL
Escherichia coli [6]
  MIC: 64 µg/mL
Escherichia coli [7]
  MIC: > 128 µg/mL
Escherichia coli [8]
  MIC: 64 µg/mL
Escherichia coli [9]
  MIC: 64 µg/mL
Escherichia coli [10]
  MIC: > 128 µg/mL
Escherichia coli [11]
  MIC: > 128 µg/mL
Escherichia coli [12]
  MIC: 64 µg/mL
Escherichia coli [13]
  MIC: > 128 µg/mL
Escherichia coli [14]
  MIC: > 128 µg/mL
Escherichia coli [15]
  MIC: > 128 µg/mL
Escherichia coli [16]
  MIC: > 128 µg/mL
Escherichia coli [17]
  MIC: > 128 µg/mL
Escherichia coli [18]
  MIC: > 128 µg/mL
Escherichia coli [19]
  MIC: 64 µg/mL

## C[C@@H](O)[C@H]1C(=O)N2C(C(=O)O)=C(S[C@@H]3CN[C@H](C(=O)Nc4cccc(C(=O)O)c4)C3)[C@H](C)[C@H]12
Escherichia coli [20]
  MIC: 1 µg/mL (≈ 2.1 µM)
Escherichia coli [21]
  MIC: 8 µg/mL (≈ 16.8 µM)
Escherichia coli [22]
  MIC: 16 µg/mL (≈ 33.6 µM)
Escherichia coli [23]
  MIC: 8 µg/mL (≈ 16.8 µM)
Escherichia coli [24]
  MIC: 0.25 µg/mL (≈ 0.526 µM)
Escherichia coli [25]
  MIC: 16 µg/mL (≈ 33.6 µM)
Escherichia coli [26]
  MIC: 32 µg/mL (≈ 67.3 µM)
Escherichia coli [27]
  MIC: 2 µg/mL (≈ 4.21 µM)
Escherichia coli [28]
  MIC: 8 µg/mL (≈ 16.8 µM)
Escherichia coli [29]
  MIC: 1 µg/mL (≈ 2.1 µM)
Escherichia coli [30]
  MIC: 16 µg/mL (≈ 33.6 µM)
Escherichia coli [31]
  MIC: 4 µg/mL (≈ 8.41 µM)
Escherichia coli [32]
  MIC: 4 µg/mL (≈ 8.41 µM)
Escherichia coli [33]
  MIC: 16 µg/mL (≈ 33.6 µM)
Escherichia coli [34]
  MIC: 0.023 µg/mL (≈ 0.0484 µM)
Escherichia coli [35]
  MIC: 4 µg/mL (≈ 8.41 µM)
Escherichia coli [36]
  MIC: 32 µg/mL (≈ 67.3 µM)
Escherichia coli [37]
  MIC: 1 µg/mL (≈ 2.1 µM)
Escherichia coli [38]
  MIC: 8 µg/mL (≈ 16.8 µM)
